Active and inactive are the calls of the source. The rule behind the calls is not given here.
Experiments:
[1] = system: Micrococcus luteus; assay: Antibacterial activity against Micrococcus luteus CMCC 28001 assessed as bacterial growth inhibition incubated for 18 to 24 hrs by microtiter broth dilution method; type: functional; settings: time 18-24 hrs
How it was run: (§1)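 Log-phase cells (grown overnight at 37 °C, subcultured in MHB) diluted to 10^5 CFU/mL in MHB and mixed 1:1 with serial peptide dilutions prepared in 0.01% acetic acid/0.2% BSA. Incubated 37 °C for 18-24 h. MIC is the lowest concentration giving no growth by OD492. Reported as the average of 3-5 independent experiments.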

[2] = system: Salmonella enterica subsp. enterica serovar Paratyphi B; assay: Antibacterial activity against Salmonella paratyphi B CICC 21495 assessed as bacterial growth inhibition incubated for 18 to 24 hrs by microtiter broth dilution method; type: functional; settings: time 18-24 hrs
How it was run: (§2)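 Log-phase bacteria grown at 37 °C in MHB, diluted to 10^5 CFU/mL, mixed 1:1 with serial peptide dilutions (peptide diluted in 0.01% acetic acid, 0.2% BSA); 37 °C for 18-24 h. MIC read by OD492 as lowest concentration giving no growth; mean of 3-5 independent experiments.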

[3] = system: Salmonella paratyphi; assay: Antibacterial activity against Salmonella paratyphi A CICC 20501 assessed as bacterial growth inhibition incubated for 18 to 24 hrs by microtiter broth dilution method; type: functional, Salmonella enterica subsp. enterica serovar Paratyphi A; settings: Salmonella enterica, time 18-24 hrs; how it was run: as §2
[4] = system: Escherichia coli; assay: Antibacterial activity against Escherichia coli O157:H7 CICC 21530 assessed as bacterial growth inhibition incubated for 18 to 24 hrs in presence of 2 mM CaCl2 by microtiter broth dilution method (reference value: 0.85 to > 71.5 uM); type: functional; settings: time 18-24 hrs
[5] = system: Candida albicans; assay: Antifungal activity against Candida albicans ATCC 10231 assessed as fungal growth inhibition incubated for 18 to 24 hrs by microtiter broth dilution method; type: functional; settings: time 18-24 hrs; how it was run: as §1
[6] = system: Staphylococcus aureus; assay: Antibacterial activity against Staphylococcus aureus ATCC 29213 assessed as bacterial growth inhibition incubated for 18 to 24 hrs by microtiter broth dilution method; type: functional; settings: time 18-24 hrs; how it was run: as §1
[7] = system: Cell membrane; assay: Induction of cell membrane depolarization in Escherichia coli O157:H7 CICC 21530 assessed as increase in fluorescence intensity at 0.5 to 2 times MIC preincubated for 90 mins followed by KCl addition and measured after 15 to 30 mins by DiSC3-5 staining based fluorescence spectroscopic technique; type: subcellular; settings: time 105-120 min
[8] = system: Salmonella enteritidis; assay: Antibacterial activity against Salmonella enteritidis CICC 21527 assessed as bacterial growth inhibition incubated for 18 to 24 hrs by microtiter broth dilution method; type: functional, Salmonella enterica subsp. enterica serovar Enteritidis; settings: Salmonella enterica, time 18-24 hrs; how it was run: as §1
[9] = system: Escherichia coli; assay: Antibacterial activity against Escherichia coli O157:H7 CICC 21530 assessed as bacterial growth inhibition incubated for 18 to 24 hrs by microtiter broth dilution method; type: functional; settings: time 18-24 hrs; how it was run: as §2
[10] = system: Staphylococcus aureus; assay: Antibacterial activity against Staphylococcus aureus ATCC 29213 assessed as bacterial growth inhibition incubated for 18 to 24 hrs in presence of 2 mM CaCl2 by microtiter broth dilution method (reference value: 0.43 to > 71.5 uM); type: functional; settings: time 18-24 hrs
[11] = system: Listeria monocytogenes; assay: Antibacterial activity against Listeria monocytogenes CICC 21662 assessed as bacterial growth inhibition incubated for 18 to 24 hrs by microtiter broth dilution method; type: functional; settings: time 18-24 hrs; how it was run: as §1
[12] = system: Escherichia coli; assay: Antibacterial activity against Escherichia coli O157:H7 CICC 21530 assessed as bacterial growth inhibition incubated for 18 to 24 hrs in presence of 6 mM NH4Cl by microtiter broth dilution method (reference value: 0.85 to > 71.5 uM); type: functional; settings: time 18-24 hrs
[13] = system: Staphylococcus aureus; assay: Antibacterial activity against Staphylococcus aureus ATCC 29213 assessed as bacterial growth inhibition incubated for 18 to 24 hrs in presence of 150 mM NaCl by microtiter broth dilution method (reference value: 0.43 to > 71.5 uM); type: functional; settings: time 18-24 hrs
[14] = Therapeutic index, ratio of MHC10 for human RBC to geometric mean of peptide MIC for Escherichia coli O157:H7 CICC 21530; type: toxicity; settings: human red blood cells (RBC), pooled result: one value given for 11 cell lines, strains, targets or settings, read-out: TI
How it was run: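 Therapeutic index = MHC (peptide concentration giving 10% hemolysis of human RBCs, 1 h, 37 °C, A540) divided by geometric mean of MICs from broth microdilution (10^5 CFU/mL in MHB, 37 °C, 18-24 h, OD492).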

[15] = system: Escherichia coli; assay: Antibacterial activity against Escherichia coli O157:H7 CICC 21530 assessed as bacterial growth inhibition incubated for 18 to 24 hrs in presence of 150 mM NaCl by microtiter broth dilution method (reference value: 0.85 to > 71.5 uM); type: functional; settings: time 18-24 hrs
[16] = system: Escherichia coli; assay: Bactericidal activity against Escherichia coli O157:H7 CICC 21530 assessed as bacterial killing at 1 times MIC by time kill assay; type: functional, organism-based; settings: time 1085.0 min, TDE = time-dependent effect
[17] = system: Escherichia coli; assay: Antibacterial activity against Escherichia coli O157:H7 CICC 21530 assessed as bacterial growth inhibition incubated for 18 to 24 hrs in presence of 1 mM MgCl2 by microtiter broth dilution method (reference value: 0.85 to > 71.5 uM); type: functional; settings: time 18-24 hrs
[18] = system: Salmonella enterica; assay: Antibacterial activity against Salmonella choleraesuis ATCC 13312 assessed as bacterial growth inhibition incubated for 18 to 24 hrs by broth dilution method; type: functional; settings: time 18-24 hrs; how it was run: as §2
[19] = system: Shigella flexneri; assay: Antibacterial activity against Shigella flexneri CMCC 51571 assessed as bacterial growth inhibition incubated for 18 to 24 hrs by microtiter broth dilution method; type: functional; settings: time 18-24 hrs; how it was run: as §1
[20] = system: Vibrio parahaemolyticus; assay: Antibacterial activity against Vibrio parahaemolyticus CICC 21617 assessed as bacterial growth inhibition incubated for 18 to 24 hrs by broth dilution method; type: functional; settings: time 18-24 hrs; how it was run: as §1
[21] = system: Listeria monocytogenes; assay: Antibacterial activity against Listeria monocytogenes CICC 21633 assessed as bacterial growth inhibition incubated for 18 to 24 hrs by microtiter broth dilution method; type: functional; settings: time 18-24 hrs; how it was run: as §1
[22] = system: Staphylococcus aureus; assay: Antibacterial activity against methicillin resistant Staphylococcus aureus ATCC 43300 assessed as bacterial growth inhibition incubated for 18 to 24 hrs by microtiter broth dilution method; type: functional; settings: time 18-24 hrs; how it was run: as §2
[23] = system: Salmonella typhimurium; assay: Antibacterial activity against Salmonella typhimurium CMCC 51005 assessed as bacterial growth inhibition incubated for 18 to 24 hrs by microtiter broth dilution method; type: functional, Salmonella enterica subsp. enterica serovar Typhimurium; settings: Salmonella enterica, time 18-24 hrs; how it was run: as §1
[24] = system: Bacillus cereus; assay: Antibacterial activity against Bacillus cereus CMCC 63301 assessed as bacterial growth inhibition incubated for 18 to 24 hrs by microtiter broth dilution method; type: functional; settings: time 18-24 hrs; how it was run: as §1

Row | Substance | MIC [1] [µM] | MIC [2] [µM] | MIC [3] [µM] | MIC [4] [µM] | MIC [5] [µM] | MIC [6] [µM] | Activity [7] | MIC [8] [µM] | MIC [9] [µM] | MIC [10] [µM] | MIC [11] [µM] | MIC [12] [µM] | MIC [13] [µM] | selectivity ratio [14] | MIC [15] [µM] | Activity [16] | MIC [17] [µM] | MIC [18] [µM] | MIC [19] [µM] | MIC [20] [µM] | also measured
1 | H-WGRAFSAGVHRLARGGRG-NH2 | > 67 | > 67 | 33.5 | > 67 | > 67 | > 67 | Active | > 67 | 16.8 | > 67 | 33.5 | 8.35 | > 67 | 1.55 | > 67 | Tde | 67 | 33.5 | > 67 | > 67 | MIC [21]: 67 µM; MIC [22]: > 67 µM; MIC [23]: > 67 µM; MIC [24]: > 67 µM
2 | H-WGRAFSRGVRRLARGGRG-NH2 | > 63.5 | 15.9 | 15.9 | 15.9 | > 63.5 | 31.8 | Active | > 63.5 | 7.94 | > 63.5 | 15.9 | 7.94 | > 63.5 | 4.26 | 15.9 | Tde | 7.94 | 15.9 | 15.9 | > 63.5 | MIC [21]: 31.8 µM; MIC [22]: > 63.5 µM; MIC [23]: > 63.5 µM; MIC [24]: > 63.5 µM
3 | H-WGRAFRRGVRRLARGGRR-NH2 | 7.33 | 3.67 | 7.33 | 7.33 | 29.3 | 14.7 | Active | > 58.6 | 3.67 | 7.33 | 7.33 | 3.67 | 14.7 | 7.51 | 14.7 | Tde | 3.67 | 14.7 | 7.33 | 29.3 | MIC [21]: 7.33 µM; MIC [22]: 14.7 µM; MIC [23]: > 58.6 µM; MIC [24]: 14.7 µM
4 | H-WGRAFSAGVHRLANGGNG-NH2 | > 70.1 | > 70.1 | > 70.1 | > 70.1 | > 70.1 | > 70.1 | Active | > 70.1 | > 70.1 | > 70.1 | > 70.1 | > 70.1 | > 70.1 | 1 | > 70.1 | Tde | > 70.1 | > 70.1 | > 70.1 | > 70.1 | MIC [21]: > 70.1 µM; MIC [22]: > 70.1 µM; MIC [23]: > 70.1 µM; MIC [24]: > 70.1 µM
5 | H-WGRAFRRLVRRLARGLRR-NH2 | 27.9 | 6.97 | 3.49 | 13.9 | 13.9 | 3.49 | Active | > 55.8 | 6.97 | 3.49 | 1.74 | 3.49 | 6.97 | 10.3 | 13.9 | Tde | 6.97 | 13.9 | 3.49 | 13.9 | MIC [21]: 1.74 µM; MIC [22]: 6.97 µM; MIC [23]: 13.9 µM; MIC [24]: 55.8 µM
6 | H-WLRAFRRLVRRLARLLRR-NH2 | 13.3 | 3.32 | 6.65 | > 53.2 | 26.6 | 6.65 | Active | > 53.2 | 3.32 | 13.3 | 3.32 | > 53.2 | 26.6 | 4.83 | > 53.2 | Tde | > 53.2 | 13.3 | 1.66 | 6.65 | MIC [21]: 3.32 µM; MIC [22]: 3.32 µM; MIC [23]: > 53.2 µM; MIC [24]: 53.2 µM

Reference: ChEMBL document CHEMBL4765236, “Insights into the Antimicrobial Activity and Cytotoxicity of Engineered α-Helical Peptide Amphiphiles” (J Med Chem, 2016)
